An excerpt weighted towards active compounds, which were near 3.7% of everything screened.
MC4R ag barr – activates human MC4R beta-arrestin recruitment; 360,000 tested, 0.98% active; U2OS MC4R beta-arrestin complementation, luminescence; percent of melanotan II response, DMSO zero; P32245; activation, % at 8.9 µM;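 active = activation above a per-plate cutoff, the mean activation of sample wells on that plate plus 3 SD, cut at about 8% in these data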
EBI2 block – EBI2 (human) antagonism. P32249. EBI2 beta-arrestin recruitment, luminescence, 7a,25-OHC stimulated. inhibition, % at 5 µM. 360,000 tested, 0.81% active; in the data active = inhibition above about 38%;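 also: enzyme fragment complementation signal reports receptor beta-arrestin coupling in cells; 0% = agonist plus DMSO wells and 100% = wells without agonist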
Target sequence (P32249 whole entry, looked up, the tested form may be a part): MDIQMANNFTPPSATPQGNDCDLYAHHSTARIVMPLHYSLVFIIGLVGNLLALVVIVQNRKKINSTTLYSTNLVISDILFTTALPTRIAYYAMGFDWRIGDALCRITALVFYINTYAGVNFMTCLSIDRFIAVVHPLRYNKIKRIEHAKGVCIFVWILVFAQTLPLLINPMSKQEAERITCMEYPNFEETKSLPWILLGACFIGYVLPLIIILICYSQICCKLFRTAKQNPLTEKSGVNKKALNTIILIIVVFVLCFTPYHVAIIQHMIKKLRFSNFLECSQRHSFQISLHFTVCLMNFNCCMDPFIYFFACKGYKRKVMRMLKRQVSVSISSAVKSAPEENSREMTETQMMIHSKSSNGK
Myeloid diff 2 – compounds promoting myeloid differentiation | ER-HoxA9 myeloid progenitors, lysozyme-GFP differentiation, flow cytometry | calls only at 10 µM | 360,000 tested, 1% active;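 active = normalized GFP-positive differentiation at or above the plate's own cutoff, the solvent-only control mean plus 3 SD; inconclusive = no clear call, values can overlap the other calls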;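 also: cells exposed to compound for four days before flow analysis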
MC4R antag cAMP – human MC4R antagonism in cAMP assay; P32245; MC4R-expressing cells, MTII-stimulated cAMP, LANCE TR-FRET; inhibition, % at 6.5 µM; 360,000 tested, 0.48% active; AID 540295;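 active = inhibition above its plate's cutoff, the mean of tested wells on that plate plus 3 SD, cut at about 29% in these data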;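 also: 0% = Melanotan II alone and 100% = Melanotan II plus saturating MCL0020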
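system = U2OS cells with stable human MC4R expression | also added = Melanotan II challenge after compound preincubation | dosing = one concentration, 6.5 µM nominal | incubation = compound 30 min, challenge 1 h, detection 1 h | measured by = TR-FRET with Eu-cAMP and labeled anti-cAMP, 671 nm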
Exocytosis inh – lytic granule exocytosis inhibition. TALL-104 LAMP-1 surface exposure, flow cytometry; cells stimulated with thapsigargin and PMA. inhibition, % at 10 µM. 360,000 tested, 0.66% active. AID 651702;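 active = inhibition above about 55%, limit read from the data; inconclusive = no clear call, values can overlap the other calls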
U2OS cAMP counter – nonselective cAMP signaling inhibitor, MC4R antagonist counter-screen. 1,600 tested, 26% active. parental U2OS, forskolin cAMP, LANCE TR-FRET. shares compounds with MC4R antag cAMP. inhibition, % at 6.5 µM;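 active = mean inhibition over triplicates above the low-control well mean plus 3 SD, set per campaign, cut at about 13% in these data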;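 also: signal is single emission at 671 nm which falls as cellular cAMP rises; 0% = forskolin-stimulated wells and 100% = buffer without forskolin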
MC4R cAMP antag – human MC4R cAMP antagonism confirmation. shares compounds with MC4R antag cAMP. MC4R-expressing cells, MTII-stimulated cAMP, TR-FRET. inhibition, % at 6.5 µM. 1,600 tested, 27% active. AID 602195; in the data active = inhibition above about 29%;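 also: 0% = agonist stimulated wells alone and 100% = agonist stimulated wells plus saturating reference antagonist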
* marks the source's active call; other numbers are inactive results; i = inactive; ? = inconclusive; · = not tested or not shown; + = active, no number.

SMILES	MC4R ag barr	EBI2 block	Myeloid diff 2	MC4R antag cAMP	Exocytosis inh	U2OS cAMP counter	MC4R cAMP antag
COCCn1c(C)cc(C(=O)CN2C(=O)C(=O)N(CCC3=CCCCC3)C2=O)c1C	2	-2	i	11	-1	·	·
COc1ccc(-c2c3c([nH]c(=S)c2C#N)CCC3)cc1	0	2	i	88*	-5	20*	35*
COc1cc(CNC(C)(C)CO)cc(Br)c1OCc1ccc(Cl)cc1	2	-2	i	0	22	·	·
COc1ccc2nc(N/C(N)=N/C(=S)Nc3ccccc3)nc(C)c2c1	1	18	i	10	-7	·	·
CS(=O)(=O)c1ccc(C(=O)OCC(=O)NCc2cccs2)cc1[N+](=O)[O-]	-2	-6	i	47*	1	22*	18
O=[N+]([O-])c1ccc(Sc2cccc[n+]2[O-])c2nonc12	-3	58*	·	48*	96*	42*	60*
CC(O)CNCc1ccc(Cl)cc1Cl (centres undefined)	0	14	i	7	-5	·	·
COc1ccccc1CCNC(=O)C(=O)Nc1cc2c3c(c1)CC(=O)N3CCC2	1	7	i	0	-1	·	·
Cn1c(SCC(=O)NC2(C#N)CCCCC2)nnc1-c1cccnc1	-3	-15	i	11	1	·	·
CC1CCCC(C)N1C(=O)COC(=O)CNC(=O)c1ccc(Cl)cc1Cl (centres undefined)	-1	-4	i	29*	-1	18*	19
Cc1ccc(NC(=O)COC(=O)[C@H](C)N2C(=O)C3CC=CCC3C2=O)cc1S(=O)(=O)N(C)C (some centres undefined)	-1	-4	i	0	17	·	·
Cc1cc(C)nc(NS(=O)(=O)c2ccc(NC(=O)C3COc4ccccc4O3)cc2)n1 (centres undefined)	-1	-6	i	29*	-2	2	3
Cc1ccc2c(c1)N(C)/C(=C/c1cccc[n+]1C)S2	-1	1	?	2	-4	·	·
Cc1ccccc1NC(=S)N(CCN1CCCCC1)Cc1ccco1	3	-3	i	31*	-3	1	-6
O=C(O)c1ccccc1NS(=O)(=O)c1cccc(C(F)(F)F)c1	-1	-11	i	1	0	·	·
CCn1c(=O)c2ccccc2n(Cc2cccc(C)c2)c1=O	0	6	i	-6	2	·	·
O=C(O)c1ccccc1C(=O)c1cccc2c(Br)cccc12	-3	-11	i	+	-7	+	+
CCOC(=O)N1CCN(C(=O)c2cc3c(-c4cccc(OC)c4)nn(C)c3s2)CC1	0	18	i	30*	-5	5	15
O=C(c1ccc(Cl)cc1)N1CCCC(C(=O)N2CCCCC2)C1 (centres undefined)	2	-2	i	0	0	·	·
COc1ccccc1CNc1nc(NCc2ccccc2OC)c2sccc2n1	-3	-24	i	-15	-2	·	·
CCOC(=O)Cc1csc(NC(=O)CSc2nnc(-c3ccc(NS(=O)(=O)CC)cc3)o2)n1	0	-9	i	30*	-5	-3	-19
Cc1occc1-c1nnc(SCC(N)=O)n1Cc1ccccc1	-1	10	i	4	-3	·	·
CC(C)=C(NC(=O)c1ccccc1Cl)C(=O)NCCc1nc2ccccc2[nH]1	-1	-13	i	0	-1	·	·
O=C(Cn1ncc(Cl)c(Cl)c1=O)NCC1CCCCC1	0	13	?	58*	22	33*	56*
CCOC(=O)CSc1nnc(-c2cccs2)n1-c1ccccc1	-1	-11	i	7	-4	·	·
SMILES	MC4R ag barr	EBI2 block	Myeloid diff 2	MC4R antag cAMP	Exocytosis inh	U2OS cAMP counter	MC4R cAMP antag
Cc1csc(=O)n1CCC(=O)OCC(=O)NCc1ccccc1	-1	-6	i	-6	4	·	·
CC(C)Nc1nc(Cl)nc(N(C#N)CN2C(=O)c3ccccc3S2(=O)=O)n1	-2	9	i	46*	2	14*	37*
O=C(OCc1ccccc1)N1CCC2CC1c1c(Cl)cccc12 (centres undefined)	3	10	i	30*	-5	-2	-10
C=C1CC2(CC(c3ccccc3)OC(c3ccccc3)C2)OC1=O (centres undefined)	-1	22	·	34*	33	21*	46*
c1csc(C(c2nnnn2C2CCCC2)N2CCOCC2)c1 (centres undefined)	0	-6	i	1	4	·	·
Cc1ccc(NC(=O)CCCCCCCCCCC2COCCO2)c(C)c1 (centres undefined)	1	-19	i	0	-1	·	·
CCOC(=O)Cn1c(=O)oc2cc(S(=O)(=O)N3CCc4ccccc43)ccc21	1	-1	i	30*	-4	11	13
CCOc1ccc(NC(=O)CNC(=O)c2nn(-c3ccc(OC)c(OC)c3)c(=O)c3ccccc23)cc1	1	-4	i	38*	-2	13	19
CCC[C@@H](CN1CCC[C@H]1CN1C(N)=NC[C@H]1CC(C)C)N1C[C@@H](Cc2ccccc2)N(CCc2ccc(Cl)c(Cl)c2)C1=N	2	-5	i	29*	0	-2	39*
CC/C(C)=N\NC(=O)CNC(=O)c1ccc(Cl)cc1Cl	0	7	i	31*	-7	2	2
O=C(COC(=O)Cc1c[nH]c2ccccc12)Nc1cccc(Br)c1	0	-9	i	-7	-5	·	·
COC(=O)COc1ccc2cc(-c3ccccc3)c(=O)oc2c1	-1	-7	i	40*	-1	24*	56*
O=C(CCc1nc(-c2ccccc2Cl)no1)NCCc1ccccc1	1	-1	i	29*	-3	-1	2
COc1ccc(Nc2cc(C)nc3ncnn23)c(OC)c1	-1	-7	i	-4	2	·	·
C/C(=N\NC(=O)C(=O)Nc1cc(C)ccc1C)c1ccncc1	0	4	i	-5	-11	·	·
COC(=O)COc1ccc2c(=O)c(-c3ccccc3)coc2c1	0	6	i	44*	7	28*	52*
O=C(c1cccc([N+](=O)[O-])c1)c1ccc2c(c1)OCCOCCOCCOCCO2	1	-8	i	35*	4	1	0
CC(=O)OC1CCC2(C)C(CCC3C4CC=C(C(C)=O)C4(C)OC(=O)CC32)C1 (centres undefined)	-2	52*	?	42*	3	31*	-20
